Experiment: Toxicity liver stage against HepG2, at 10uM
Assay type: cell-based
Set-up: test concentration 10 uM, cell line HepG2-A16-CD81EGFP
Details: human, HepG2-A16-CD81EGFP cells; read-out: INHIBITION
How it was run: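 Uninfected HepG2-A16-CD81EGFP cells, 3 × 10^3 per well, 1536-well, plated on prespotted compound at 10 μM final, parasite-free screening media added to match infected plates; puromycin 10 μM positive, DMSO 0.5% negative; run in parallel with 48 h PbLuc assay at 37 °C, 5% CO2; viability by CellTiter-Glo luminescence, normalized to controls.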

SMILES | cytotoxicity at 10 µM [%]
CC(=O)c1c(N(C)C)ccnc1C(F)(F)F | 1.1
COC(=O)[C@H]1CN(C(=O)NC(C)C)CCN1C(=O)c1cccs1 | -0.832
CN(CC(=O)N1CCC(Oc2ccc(C(F)(F)F)cn2)CC1)S(C)(=O)=O | 1.97
COc1ccc(S(=O)(=O)NCCC(O)c2cc(C)oc2C)c(C)c1 (stereo not drawn) | -0.165
O=C1CC2(CCN(S(=O)(=O)c3cccs3)C2)CN1c1cccc(F)c1 (stereo not drawn) | -1.51
CCN1C(=O)C2(CCOCC2)c2cc(NC(=O)COC)ccc21 | -0.82
O=C(C1CCOCC1)N1CCO[C@H]2[C@@H](OCC3CC3)CC[C@@H]21 | -6.22
CC(O)CNC(=O)c1nc(Cc2c(Cl)cccc2Cl)no1 (stereo not drawn) | 3
CC(C)n1[nH]c(=O)c2c1NC(=O)CC2c1ccc2ncccc2c1 (stereo not drawn) | 9.76
COc1cc(N2C[C@H]3OCC[C@H]3[C@H](C(=O)NC3CC3)C2)ncn1 | -8.83
CC1CCN(C(=O)C(C)Oc2ccc3c(c2)OCO3)CC1 (stereo not drawn) | -1.9
CC1=C(C(N)=O)C(c2cn(C)nc2C)N2C(=O)CSC2=N1 (stereo not drawn) | 4.43
Cc1cccc(CNC(=O)CC2CCN(S(C)(=O)=O)CC2)n1 | -1.57
CC(=O)N1CCC(c2cnc(NC3CCOCC3)cn2)CC1 | -3.73
O=C1CN(C(=O)C2CN(c3ccc(F)cc3)CCO2)CCN1 (stereo not drawn) | 3.04
O=C(c1cc(-c2cccnc2)[nH]n1)N1CCCC(c2cnccn2)C1 (stereo not drawn) | 6.21
CN(C)S(=O)(=O)N1CC(c2nc(N)ncc2-c2ccc(F)cc2)C1 | -4.64
Cn1ccnc1CN1CCC(CCCc2ccccn2)(C(N)=O)CC1 | -1.31
Cc1cncnc1C1CCN(CCO)CC1 | -7.26
Cc1nc(C2CN(C)CCO2)cc(N2CCC(C(N)=O)CC2)n1 (stereo not drawn) | -22.8
CNc1nccnc1C1CCN(C(C)C)CC1 | -25.2
COC(=O)[C@H](C)NC(=O)c1nc(C2CC2)n(-c2ccccc2Cl)n1 | -1.76
CN(C)C(=O)CNC(=O)c1nc(C2CC2)n(-c2ccccc2Cl)n1 | -2.03

SMILES | cytotoxicity at 10 µM [%]
Cc1nnc(NCc2ccc(SC(F)F)cc2)o1 | 6.48
CN1CCCN(S(=O)(=O)c2cn(C)cn2)c2cc(F)ccc21 | 6.06
Brc1ccc(NCCCOC2CCOCC2)nc1 | 1.52
Cc1ncsc1C(=O)NCC1SCCc2ccccc21 (stereo not drawn) | -8.21
CCN(CC)C(=O)CN(C)C(=O)c1cccn1CCc1ccccc1 | 1.98
NC(=O)N1CCCC(C(=O)NCCOc2ccc(F)cc2F)C1 (stereo not drawn) | 3.26
CC(O)(CNc1ccc(Cl)c(C#N)n1)c1ccsc1 (stereo not drawn) | 3.39
N#Cc1ccccc1CN1CCC(CN2CCOCC2)C1 (stereo not drawn) | -4.5
CNC(=O)c1cccnc1NCCOc1ccc(CC#N)cc1 | -1.53
Cc1csc(C(C)(C)NCc2ncc(-c3ccccc3)o2)n1 | 7.95
Cc1c(NC(C)C(C)C)cccc1C(=O)NCc1nnc(C)n1C (stereo not drawn) | 6.45
COc1ccc(C(=O)NCC(=O)N(Cc2ccsc2)C2CC2)cc1OC | 0.995
Cn1c(=O)ccn(CC(=O)Nc2cnccc2O)c1=O | 2.13
CCOc1ccc(NS(=O)(=O)c2cc(C)c(C(=O)O)s2)c(C)c1 | -3.21
O=C(Cc1cccc(F)c1)NCCNCC1CNc2ccnn2C1 (stereo not drawn) | 2.04
Cn1cnc(S(=O)(=O)N2CCOCC2)c1Cl | 5.9
COC(=O)CN1CCN(c2cccc(C)c2)CC1 | 3.54
O=C(c1ccc(-c2ccccc2)[nH]c1=O)N1CCCn2ncnc21 | 1.46
COc1ncc(C)cc1NC(=O)COCC(F)(F)F | -5.42
Cc1nnc(CN2CCC(Oc3ccc(C)c(C)c3)CC2)o1 | 7.27
Cc1cn(-c2ccccc2)nc1NS(=O)(=O)c1ccc(C(=O)O)cc1F | -2.59
O=C(NCCCn1nc2ccccn2c1=O)NCC(C1CC1)C1CC1 | 6.01
CC(C)C1CN(S(=O)(=O)c2cccc(C#N)c2)CCS1 (stereo not drawn) | 1.06

SMILES | cytotoxicity at 10 µM [%]
CN(C)S(=O)(=O)Nc1ccc(-n2nncc2C(F)(F)F)cc1 | -2.64
O=C(Nc1nnc(N2CCCCC2)[nH]1)c1cccs1 | -10.7
CC(C)c1ocnc1C(=O)N1CCCC(c2ccn[nH]2)C1 (stereo not drawn) | -3.92
OC(CN(Cc1ccccc1)Cc1ccncc1)c1ccco1 (stereo not drawn) | 24.7
CCc1cc(NC(=O)c2cccc(OCC(F)(F)F)n2)[nH]n1 | -1.42
CC(=O)N1CCC(NC(=O)N2CCCC2c2ccsc2)CC1 (stereo not drawn) | 0.421
CCCC(C)(C)NC(=O)c1cnc(C)s1 | 4.51
COc1ccccc1CC(C)(C)NC(=O)CNS(C)(=O)=O | 4.21
Cc1ccsc1CNC(=O)c1ccc2c(c1)CCC(=O)N2 | 4.91
Cc1nn(C)c(Oc2ccccc2)c1CNC1CCCCNC1=O (stereo not drawn) | 2.56
CC(C)Cc1nc(CNCc2cccc(N3CCCC3=O)c2)no1 | 0.753
Cn1cnc2cc(C(=O)NS(=O)(=O)CC3CCCC3)ccc21 | -3.2
Cc1csc(N2CCN(CCCN3CCCC3=O)CC2)n1 | 3.92
O=C(NCCCn1cccn1)c1csc2c1CCCC2 | -10.2
O=S(=O)(Cc1ccccc1)NCc1ccnc(O)c1 | -1.2
O=C(NC1CCN(c2ncccc2F)C1)c1cccc(-n2ccnn2)c1 (stereo not drawn) | 7.49
COC(=O)CCNC(=O)C1CC(=O)N(C2CCCC2)C1 (stereo not drawn) | -22.9
CSC(C)(C)CNC(=O)NC1CCSCC1 | 17.5
CCc1nnc2n1CCN(Cc1csc(-c3cnn(C)c3)n1)C2 | 18.4
N#Cc1ncn(CC(=O)Nc2cc(Cl)ccc2F)n1 | -2.75
CCc1nnc2n1CC(CNCc1ccncc1)CC2 (stereo not drawn) | -15.1
CCn1nc(C)c(CCNC(=O)C2CCCN(C(C)=O)C2)c1C (stereo not drawn) | -20.8
CCc1cnc(C)nc1NC1CC(=O)N(CC2CCCCC2)C1 (stereo not drawn) | -6.38

SMILES | cytotoxicity at 10 µM [%]
Cc1nc2c(c(=O)n1C)CN(C(=O)C1CCCN(C(N)=O)C1)C2 (stereo not drawn) | -2.38
COCc1nc(N(C)CCSc2ccccc2)c2cnn(C)c2n1 | 1.98
CCC(=O)c1ccc(OCC(=O)N2CCNCC2C(=O)NC2CC2)cc1 (stereo not drawn) | -3.28
CC(C)(C)c1noc(-c2nc3c([nH]2)CCCNC3=O)n1 | -3.83
COc1ccc(C(=O)C2CCCN(Cc3ccccc3O)C2)c(OC)c1 (stereo not drawn) | 5.45
CCNC(=O)[C@@H]1C[C@H](NC(=O)c2cc(CC)n[nH]2)CN1Cc1ccsc1 | -5.92
Clc1cc(NCc2ncc[nH]2)nc2[nH]ccc12 | 6.68
Cc1cnc(NC(=O)c2cccc(CN(C)Cc3ccno3)c2)s1 | 61.3
O=C(CC[C@@H]1CCCN2CCCC[C@H]12)NCCc1nc(O)cc(O)n1 | -0.392
Cc1cc(CN(C)C(=O)CN2CC3(CCNCC3)OC2=O)no1 | 3.19
CC(C)n1cnnc1CN(C)Cc1cnc(-c2ccco2)nc1 | 10.8
Cc1cnc(NCCc2c[nH]cn2)nc1-c1ccnn1C | -2.53
CC(C)NC(=O)CN1CCN(CC2CCOc3ccccc3C2)CC1 (stereo not drawn) | -1.72
Cc1ncsc1CCC(=O)NCc1csc(N2CCCC2)n1 | -2.56
O=C(O)[C@@H]1CN(C(=O)c2cc(C3CC3)n[nH]2)C[C@H]1c1cccc(F)c1 | -9
COc1ccc2c(c1)CCN(CCC(=O)O)CC2 | -9.21
COCc1ncc(CN2CCC(Oc3ccccc3OC)CC2)cn1 | -1.77
CCN(CC)S(=O)(=O)N(CC)Cc1ccc2c(c1)OCCO2 | 4.66
COC(=O)C(NC(=O)CCOC(C)C)c1cc(F)ccc1F (stereo not drawn) | -4.11
Cc1nc(C)c(CN2CCC(N(C)Cc3noc(C4CC4)n3)C2)s1 (stereo not drawn) | -20
CC1CN(CC(=O)NCc2ccccn2)CCN1Cc1nccn1C (stereo not drawn) | -4.07
CCc1noc(C)c1C(=O)N1CCCC(n2nc(C)nc2C)C1 (stereo not drawn) | -7.01
Cc1cc(C(=O)NCc2ccnc(OCC(F)(F)F)c2)on1 | -9.63

SMILES | cytotoxicity at 10 µM [%]
Cn1cnc2c1CCN(Cc1csc(C3CCCC3)n1)C2 | -12.3
COCCOc1ncccc1C(=O)N1CCCC(n2ccnc2C)C1 (stereo not drawn) | -7.52
CCN(CC)C(=O)c1ccc(-n2ncc(C#N)c2N)cc1 | 0.796
CCOc1ncccc1NC(=O)NC1CCN(c2ncccn2)CC1 | -33.3
Cc1nn(C)c(C)c1C1CCCN1Cc1nc2ccccc2o1 (stereo not drawn) | -20.6
CC(=O)N(Cc1ncc(C)o1)C1CCN(Cc2ccccc2F)C1 (stereo not drawn) | -8.08
C1CC(NCc2nnc(C3CC3)o2)CN(Cc2noc(C3CC3)n2)C1 (stereo not drawn) | -19
O=C(NCCC(=O)N1CCCc2ccccc21)c1cc(F)cc(F)c1 | -6.14
CC(C)c1nc(CN2CCCC(O)C2)cs1 (stereo not drawn) | -7.13
CCc1noc(CN2CCN(C(=O)c3ccccn3)CC2)n1 | -0.775
Cc1ccc(CSCCn2nc3ccccn3c2=O)cc1 | 5.64
N#Cc1ccnc(N2CCN(C(=O)NC3CCS(=O)(=O)C3)CC2)c1 (stereo not drawn) | -6.83
CCCNC(=O)[C@@H]1CCCN1[C@@H](C(=O)NC)C1CC1 | 1.32
CCN(CC)Cc1cc(=O)n2c(n1)CN(C(=O)c1ccnnc1)CCC2 | 6.66
c1cc(CN2CCC3(CCOCC3COCC3CC3)CC2)ccn1 (stereo not drawn) | -9.52
Cc1nn(C)c(N(C)C)c1CNCCOc1ccc2c(c1)OCO2 | -1.34
O=C(NC[C@]12COC[C@H]1CN(Cc1nccs1)C2)N1CCCC1 | -7.27
Cc1nc(CN2CC[C@H]3[C@@H]2CCC(=O)N3c2cnn(C)c2)cs1 | 11.3
COc1cc(N2CC[C@@H]3O[C@H](C(=O)N(C)C)C[C@@H]32)ncn1 | 1.14
CC(=O)N(C)C1CCC2(CC1)CNC(=O)c1cc(C)ccc1O2 (stereo not drawn) | -35.4
O=c1[nH]c2cn(-c3ccc(Cl)cc3)c(=O)n2[nH]1 | 2.43

Source: ChEMBL document CHEMBL4513216, “Probing the Open Global Health Chemical Diversity Library for Multistage-Active Starting Points for Next-Generation Antimalarials” (ACS Infect Dis, 2020)
